Measurements as given in ChEMBL document CHEMBL4033622, “Synthesis and the interaction of 2-(1H-pyrazol-4-yl)-1H-imidazo[4,5-f][1,10]phenanthrolines with telomeric DNA as lung cancer inhibitors” (Eur J Med Chem, 2017).
Activity calls are given as the source filed them. No cut-off for these calls is given here.

Columns and labels:
[1] = test system: A549; assay: Cytotoxicity against human A549 cells assessed as cell growth inhibition at 10 uM after 36 hrs by CCK8 assay; format: functional, cell-based
[2] = test system: MRC5; assay: Cytotoxicity against human MRC5 cells after 36 hrs by CCK8 assay; format: cell-based; conditions: MRC5, 36 h
[3] = test system: A549; assay: Cytotoxicity against human A549 cells after 36 hrs by CCK8 assay; format: functional, cell-based; conditions: A549, 36 h
[4] = Selectivity index, ratio of IC50 for human MRC5 cells to IC50 for human A549 cells; format: functional
[5] = species on record: Homo sapiens; assay: Binding affinity to human telomeric 26 G-quadruplex DNA assessed as change in melting temperature at drug/DNA ratio of 1:10 by UV spectrophotometry (reference value: 39.34 degC)
[6] = test system: A549; assay: Anti-migratory activity against human A549 cells assessed as […] at 0.05 uM after 48 hrs by wound healing assay relative to control; format: functional; conditions: A549, 48 h
Summary of the method: (§1)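 A549 monolayer seeded at 1 × 10⁵ cells/mL and grown 24 h, then scratched with a pipette tip. Compounds were added and cells kept 48 h in serum-free medium, then photographed. Migration distance was measured against lines fitted to the wound edges, with three points per plate. Inhibition (%) = (1 − D_drug/D_control) × 100. Mean ± SD of three independent experiments in triplicate.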

[7] = test system: A549; assay: Anti-migratory activity against human A549 cells assessed as […] at 0.1 uM after 48 hrs by wound healing assay relative to control; format: functional; conditions: A549, 48 h; summary of the method: as §1
[8] = test system: A549; assay: Anti-migratory activity against human A549 cells assessed as […] at 0.2 uM after 48 hrs by wound healing assay relative to control; format: functional; conditions: A549, 48 h; summary of the method: as §1
[9] = species on record: Homo sapiens; assay: Binding affinity to human telomeric 26 G-quadruplex DNA up to 20 uM after 24 hrs by SYBR gold staining based electrophoretic mobility shift assay
[10] = species on record: Homo sapiens; assay: Binding affinity to human telomeric 26 G-quadruplex DNA after 24 hrs by SYBR gold staining based electrophoretic mobility shift assay
[11] = species on record: Homo sapiens; assay: Binding affinity to human telomeric 26 mutated DNA up to 40 uM after 24 hrs by SYGR gold staining based electrophoretic mobility shift assay
[12] = species on record: Homo sapiens; assay: Binding affinity to human telomeric 26 double stranded DNA up to 40 uM after 24 hrs by SYBR gold staining based electrophoretic mobility shift assay
[13] = test system: A549; assay: Cytotoxicity against human A549/ATCC cells after 48 hrs by sulforhodamine B assay; format: functional, cell-based; conditions: A549, 48 h

## Fc1ccc(-c2nn(Cc3ccccc3)cc2-c2nc3c4cccnc4c4ncccc4c3[nH]2)cc1
[1]
  growth inhibition (GI): Active
[2]
  IC50: 3.8 µM
[3]
  IC50: 1.78 µM
[4]
  Ratio IC50: 2.13
[5]
  ΔTm: 12.4 °C
[6]
  inhibition of growth at 0.05 µM: 34.5%
[7]
  inhibition of growth at 0.1 µM: 86.6%
[8]
  inhibition of growth at 0.2 µM: 93.3%
[9]
  Activity: inactive

## CN(C)CCCn1cc(-c2nc3c4cccnc4c4ncccc4c3[nH]2)c(-c2ccc(Cl)cc2)n1
[1]
  growth inhibition (GI): Active

## Clc1ccc(-c2nn(Cc3ccccc3)cc2-c2nc3c4cccnc4c4ncccc4c3[nH]2)cc1
[1]
  growth inhibition (GI): Active
[2]
  IC50: 4.17 µM
[3]
  IC50: 2.08 µM
[4]
  Ratio IC50: 2
[5]
  ΔTm: 13.5 °C
[6]
  inhibition of growth at 0.05 µM: 24.7%
[7]
  inhibition of growth at 0.1 µM: 54.2%
[8]
  inhibition of growth at 0.2 µM: 94.4%
[9]
  Activity: inactive

## Nc1ccc(-n2cc(-c3nc4c5cccnc5c5ncccc5c4[nH]3)c(-c3ccc(Br)cc3)n2)nn1
[1]
  growth inhibition (GI): Active

## O=[N+]([O-])c1ccc(-n2cc(-c3nc4c5cccnc5c5ncccc5c4[nH]3)c(-c3ccc(Br)cc3)n2)c([N+](=O)[O-])c1
[1]
  growth inhibition (GI): Active

## Fc1ccc(-c2n[nH]cc2-c2nc3c4cccnc4c4ncccc4c3[nH]2)cc1
[1]
  growth inhibition (GI): Active

## O=[N+]([O-])c1ccc(-n2cc(-c3nc4c5cccnc5c5ncccc5c4[nH]3)c(-c3ccc(F)cc3)n2)c([N+](=O)[O-])c1
[1]
  growth inhibition (GI): Active

## Cc1ccc(-c2nn(-c3ccc([N+](=O)[O-])cc3[N+](=O)[O-])cc2-c2nc3c4cccnc4c4ncccc4c3[nH]2)cc1
[1]
  growth inhibition (GI): Active

## Cn1cc(-c2nc3c4cccnc4c4ncccc4c3[nH]2)c(-c2ccc(Cl)cc2)n1
[1]
  growth inhibition (GI): Active

## Brc1ccc(-c2nn(Cc3ccccc3)cc2-c2nc3c4cccnc4c4ncccc4c3[nH]2)cc1
[1]
  growth inhibition (GI): Active
[2]
  IC50: 3.83 µM
[3]
  IC50: 1.48 µM
[4]
  Ratio IC50: 2.58
[10]
  Activity: Dose-dependent effect
[11]
  Activity: inactive
[12]
  Activity: inactive
[5]
  ΔTm: 20.5 °C
[6]
  inhibition of growth at 0.05 µM: 48.3%
[7]
  inhibition of growth at 0.1 µM: 78.8%
[8]
  inhibition of growth at 0.2 µM: 98.4%
[9]
  Activity: Active

## Brc1ccc(-c2n[nH]cc2-c2nc3c4cccnc4c4ncccc4c3[nH]2)cc1
[1]
  growth inhibition (GI): Active

## Cc1ccc(-c2nn(Cc3ccccc3)cc2-c2nc3c4cccnc4c4ncccc4c3[nH]2)cc1
[1]
  growth inhibition (GI): Active
[2]
  IC50: 4.76 µM
[3]
  IC50: 2.75 µM
[4]
  Ratio IC50: 1.73
[5]
  ΔTm: 16.3 °C
[6]
  inhibition of growth at 0.05 µM: 16.3%
[7]
  inhibition of growth at 0.1 µM: 54.6%
[8]
  inhibition of growth at 0.2 µM: 85.8%
[9]
  Activity: inactive

## Cn1cc(-c2nc3c4cccnc4c4ncccc4c3[nH]2)c(-c2ccc(F)cc2)n1
[1]
  growth inhibition (GI): Active

## CN(C)CCCn1cc(-c2nc3c4cccnc4c4ncccc4c3[nH]2)c(-c2ccc(Br)cc2)n1
[1]
  growth inhibition (GI): Active

## Cc1ccc(-c2nn(C)cc2-c2nc3c4cccnc4c4ncccc4c3[nH]2)cc1
[1]
  growth inhibition (GI): Active

## Clc1ccc(-c2n[nH]cc2-c2nc3c4cccnc4c4ncccc4c3[nH]2)cc1
[1]
  growth inhibition (GI): Active

## Cc1ccc(-c2n[nH]cc2-c2nc3c4cccnc4c4ncccc4c3[nH]2)cc1
[1]
  growth inhibition (GI): Active

## Brc1ccc(-c2nc3c4cccnc4c4ncccc4c3[nH]2)cc1
[1]
  growth inhibition (GI): Active
[2]
  IC50: 6.88 µM
[3]
  IC50: 1.69 µM
[4]
  Ratio IC50: 4.07
[11]
  Activity: inactive
[12]
  Activity: inactive
[5]
  ΔTm: 11 °C
[6]
  inhibition of growth at 0.05 µM: 16.1%
[7]
  inhibition of growth at 0.1 µM: 23.7%
[8]
  inhibition of growth at 0.2 µM: 56.1%
[9]
  Activity: inactive

## Oc1cn(-c2ccc(Cl)cc2)nc1-c1n[nH]c(=S)n1-c1ccc(F)cc1
[13]
  GI50: 13.2 µM

## CN(C)CCCn1cc(-c2nc3c4cccnc4c4ncccc4c3[nH]2)c(-c2ccc(F)cc2)n1
[1]
  growth inhibition (GI): Active

## Cc1ccc(-c2nn(CCCN(C)C)cc2-c2nc3c4cccnc4c4ncccc4c3[nH]2)cc1
[1]
  growth inhibition (GI): Active

## Cn1cc(-c2nc3c4cccnc4c4ncccc4c3[nH]2)c(-c2ccc(Br)cc2)n1
[1]
  growth inhibition (GI): Active

## O=[N+]([O-])c1ccc(-n2cc(-c3nc4c5cccnc5c5ncccc5c4[nH]3)c(-c3ccc(Cl)cc3)n2)c([N+](=O)[O-])c1
[1]
  growth inhibition (GI): Active
